pIC50, pKi: −log10 of the molar value. Calls of active or inactive are those of the source. The calls are words filed in the database; no cut-off is given here.
Assays:
MCF7 [1] = experiment: Viability of MCF7 cells at 100 uM; type: functional, Homo sapiens
Summary of the method: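 Cells grown in DMEM with 10% FCS and 4 mM glutamine at 37 °C, plated in 96-well format, preincubated 12 h, then exposed 72 h. Live cells measured by Calcein AM (1 h) fluorescence at 485/538 nm; % viable cells given at 100 µM compound.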

[2] = target: CDK9/cyclin T1 (Homo sapiens) (UniProt O60563+P50750); experiment: Activity of CDK9/Cyclin T1 at 10 uM; type: protein-complex assay
HT-29 [3] = experiment: Inhibition of CEA mRNA synthesis in HT29 cells measured as number of copies per 10^6 cells by RT PCR at 50 uM after 3 hrs; type: functional, Homo sapiens
Summary of the method: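 HT-29 cells were treated 3, 6 or 12 h; total RNA extracted with TRI reagent. 3 µg RNA reverse-transcribed with random primers and M-MLV RT at 42 °C for 60 min. CEA transcripts quantified by TaqMan real-time PCR: 50 cycles of 95 °C 15 s and 65 °C 15 s. Absolute copies came from amplicon standards of 30 to 10^6 copies, expressed per 10^6 cells. Samples run in duplicate PCR; values average of four determinations ± SD.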

[4] = target: Cyclin-dependent kinase 7/ cyclin H (Homo sapiens, UniProt P50613); experiment: Inhibition of CDK7/Cyclin H in presence of 100 uM ATP; type: protein-complex assay
[5] = target: T1, Cyclin-dependent kinase 2/cyclin E (Homo sapiens, UniProt P24941); experiment: Inhibition of CDK2/Cyclin E; type: protein-complex assay; conditions: read-out: Ki app
Summary of the method: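 CDK2-cyclin E made in Sf9 insect cells co-infected with baculoviral constructs, purified on NiNTA. Assayed with 1 mg/mL histone H1, 15 µM ATP plus 0.05 µCi [γ-33P]ATP, in 50 mM HEPES, 10 mM MgCl2, 5 mM EGTA, 10 mM 2-glycerolphosphate, 1 mM NaF, 1 mM DTT, pH 7.4. Activity expressed as percentage of maximum; IC50 taken from dose-response curves.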

[6] = target: Cyclin-dependent kinase 1/cyclin B (Homo sapiens, UniProt P06493); experiment: Inhibition of CDK1/Cyclin B in presence of 100 uM ATP; type: protein-complex assay
[7] = target: Glycogen synthase kinase-3 beta (Homo sapiens) (UniProt P49841); experiment: Activity of GSK3-beta at 10 uM
Summary of the method: (§1)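 Radiometric kinase assay at 10 µM inhibitor, run in duplicate. c-Abl, CHK1, GSK3β, p70S6K, PKA and PKBα were run in 8 mM MOPS pH 7.0 with 0.2 mM EDTA. MAPK1 and SAPK2α were run in 25 mM Tris pH 7.5 with 0.02 mM EGTA. CK2 was run in 20 mM HEPES pH 7.6, 0.15 M NaCl, 0.1 mM EDTA, 2 mM DTT and 0.1% Triton X-100. All had 10 mM Mg-acetate, 10 µM ATP, [γ-33P]ATP and a peptide substrate; 40 min; H3PO4 stop; P30 filter; scintillation counting.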

[8] = target: cAMP-dependent protein kinase (PKA) (Homo sapiens) (UniProt P22694+P17612+P22612); experiment: Activity of PKA at 10 uM; type: protein assay; summary of the method: as §1
MCF7 [9] = experiment: Decrease in pRb phosphorylation in MCF7 cells after 24 hrs at 25 uM; type: functional, cell-based; conditions: Homo sapiens
Summary of the method: (§2)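 MCF7 cells were treated 24 h, lysed in Laemmli buffer and run on 10% SDS-PAGE. Proteins were blotted to nitrocellulose; loading checked with Ponceau-S; blocked with 5% milk in PBS-Tween. Specific antibodies applied overnight (pRb phosphosites Ser780, Ser807, Thr821; p53; p21WAF1), then peroxidase secondary at 1:2000 with ECL detection.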

[10] = target: Tyrosine-protein kinase ABL1 (Homo sapiens) (UniProt P00519); experiment: Activity of c-ABL at 10 uM; summary of the method: as §1
HT-29 [11] = experiment: Cell cycle arrest in HT29 cells by accumulation at G2/M phase at 50 uM after 6 hrs; type: functional, Homo sapiens
Summary of the method: (§3)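 Subconfluent, asynchronous HT-29 cells were treated 3, 6 or 12 h, then pulsed with 10 µM BrdU for 30 min at 37 °C. Cells were fixed in ice-cold 70% ethanol, DNA denatured in 2 M HCl and neutralised with borate. Staining used FITC anti-BrdU, then propidium iodide (0.1 mg/mL) with RNase A. Analysis by flow cytometry with 488 nm laser.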

MCF7 [12] = experiment: Decrease in pRb phosphorylation in MCF7 cells after 24 hrs at 50 uM; type: functional, cell-based; conditions: Homo sapiens; summary of the method: as §2
HT-29 [13] = experiment: Inhibition of EpCAM mRNA synthesis in HT29 cells measured as number of copies per 10^6 cells by RT PCR at 50 uM after 12 hrs; type: functional, Homo sapiens
Summary of the method: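 HT-29 cells (5 × 10⁶) treated for 3, 6 or 12 h; total RNA extracted with TRI reagent, 3 µg reverse transcribed with random primers and M-MLV RT (42 °C, 60 min). Absolute transcript copies quantified by TaqMan real-time PCR, 50 cycles, against diluted gene-specific amplicon standards (30–1 000 000 copies); duplicate PCR per sample; values are means of four determinations ± SD.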

[14] = target: Serine/threonine-protein kinase Chk1 (Homo sapiens) (UniProt O14757); experiment: Activity of CHK1 at 10 uM; summary of the method: as §1
[15] = target: T1, Cyclin-dependent kinase 2/cyclin E; experiment: Inhibition of CDK2/Cyclin E in presence of 15 uM ATP; type: protein-complex assay
HT-29 [16] = experiment: Cell cycle arrest in HT29 cells by accumulation at G0/G1 phase at 50 uM after 12 hrs; type: functional, Homo sapiens; summary of the method: as §3

Cyclin-dependent kinase 7/ cyclin H, sequence (P51946 whole entry): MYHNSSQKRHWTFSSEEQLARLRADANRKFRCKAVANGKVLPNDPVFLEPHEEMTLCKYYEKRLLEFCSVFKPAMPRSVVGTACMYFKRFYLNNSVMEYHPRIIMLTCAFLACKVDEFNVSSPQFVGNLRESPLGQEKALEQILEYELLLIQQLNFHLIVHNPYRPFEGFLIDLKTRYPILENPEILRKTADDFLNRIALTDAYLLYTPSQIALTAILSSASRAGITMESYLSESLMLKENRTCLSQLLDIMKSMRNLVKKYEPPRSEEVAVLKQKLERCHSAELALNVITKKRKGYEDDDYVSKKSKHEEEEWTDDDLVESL
Cyclin-dependent kinase 7/ cyclin H, sequence (P50613 whole entry): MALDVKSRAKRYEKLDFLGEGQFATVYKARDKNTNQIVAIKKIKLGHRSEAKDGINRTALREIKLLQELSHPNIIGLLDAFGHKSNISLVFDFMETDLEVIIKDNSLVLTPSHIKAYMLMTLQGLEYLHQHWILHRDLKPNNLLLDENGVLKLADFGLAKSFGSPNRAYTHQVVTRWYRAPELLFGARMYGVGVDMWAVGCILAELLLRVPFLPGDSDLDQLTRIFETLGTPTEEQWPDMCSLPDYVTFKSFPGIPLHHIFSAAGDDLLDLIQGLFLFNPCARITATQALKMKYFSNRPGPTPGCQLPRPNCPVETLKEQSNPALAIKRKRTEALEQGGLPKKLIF
Tyrosine-protein kinase ABL1 (Homo sapiens), sequence (P00519 whole entry): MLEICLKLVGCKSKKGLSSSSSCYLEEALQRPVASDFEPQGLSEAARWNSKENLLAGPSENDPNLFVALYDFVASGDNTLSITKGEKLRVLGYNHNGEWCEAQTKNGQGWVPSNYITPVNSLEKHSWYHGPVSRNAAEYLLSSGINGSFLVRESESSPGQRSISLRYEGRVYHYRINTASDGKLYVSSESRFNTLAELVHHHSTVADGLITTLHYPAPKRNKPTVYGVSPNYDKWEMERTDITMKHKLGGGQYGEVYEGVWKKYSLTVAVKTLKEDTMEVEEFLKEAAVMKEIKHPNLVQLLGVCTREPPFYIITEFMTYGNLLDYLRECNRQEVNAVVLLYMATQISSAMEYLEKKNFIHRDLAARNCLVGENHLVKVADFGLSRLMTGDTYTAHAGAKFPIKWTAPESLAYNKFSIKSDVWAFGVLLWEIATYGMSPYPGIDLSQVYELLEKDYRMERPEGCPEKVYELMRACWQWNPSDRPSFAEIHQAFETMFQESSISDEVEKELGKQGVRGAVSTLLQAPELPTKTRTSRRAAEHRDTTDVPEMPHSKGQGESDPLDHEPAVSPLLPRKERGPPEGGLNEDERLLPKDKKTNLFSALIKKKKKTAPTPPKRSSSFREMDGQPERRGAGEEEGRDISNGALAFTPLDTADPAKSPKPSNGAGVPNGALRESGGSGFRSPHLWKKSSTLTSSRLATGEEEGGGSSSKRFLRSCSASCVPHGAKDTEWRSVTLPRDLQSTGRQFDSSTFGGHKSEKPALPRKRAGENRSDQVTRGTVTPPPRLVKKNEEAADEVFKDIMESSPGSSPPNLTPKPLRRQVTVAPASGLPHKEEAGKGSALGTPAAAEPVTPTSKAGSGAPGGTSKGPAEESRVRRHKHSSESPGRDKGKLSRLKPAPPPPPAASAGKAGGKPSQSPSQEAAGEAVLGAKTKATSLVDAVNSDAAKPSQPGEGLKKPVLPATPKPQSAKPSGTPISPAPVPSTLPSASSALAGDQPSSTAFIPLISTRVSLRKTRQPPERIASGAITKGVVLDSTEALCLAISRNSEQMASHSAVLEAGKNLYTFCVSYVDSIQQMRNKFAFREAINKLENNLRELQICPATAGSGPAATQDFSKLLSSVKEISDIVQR
Serine/threonine-protein kinase Chk1 (Homo sapiens), sequence (O14757 whole entry): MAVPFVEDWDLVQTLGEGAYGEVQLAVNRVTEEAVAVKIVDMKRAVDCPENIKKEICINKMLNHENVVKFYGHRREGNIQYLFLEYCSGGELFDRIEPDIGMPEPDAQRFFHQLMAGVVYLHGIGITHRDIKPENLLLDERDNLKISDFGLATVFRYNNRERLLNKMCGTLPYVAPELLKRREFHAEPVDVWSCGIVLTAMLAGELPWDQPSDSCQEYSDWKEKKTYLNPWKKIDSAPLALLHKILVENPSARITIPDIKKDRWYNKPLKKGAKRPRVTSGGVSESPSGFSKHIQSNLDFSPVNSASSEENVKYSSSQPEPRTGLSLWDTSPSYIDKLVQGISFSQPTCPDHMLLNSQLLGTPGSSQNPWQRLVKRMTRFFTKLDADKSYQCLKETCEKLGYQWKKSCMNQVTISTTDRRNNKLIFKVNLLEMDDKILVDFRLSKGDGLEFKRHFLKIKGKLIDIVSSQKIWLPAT
Glycogen synthase kinase-3 beta (Homo sapiens), sequence (P49841 whole entry, looked up): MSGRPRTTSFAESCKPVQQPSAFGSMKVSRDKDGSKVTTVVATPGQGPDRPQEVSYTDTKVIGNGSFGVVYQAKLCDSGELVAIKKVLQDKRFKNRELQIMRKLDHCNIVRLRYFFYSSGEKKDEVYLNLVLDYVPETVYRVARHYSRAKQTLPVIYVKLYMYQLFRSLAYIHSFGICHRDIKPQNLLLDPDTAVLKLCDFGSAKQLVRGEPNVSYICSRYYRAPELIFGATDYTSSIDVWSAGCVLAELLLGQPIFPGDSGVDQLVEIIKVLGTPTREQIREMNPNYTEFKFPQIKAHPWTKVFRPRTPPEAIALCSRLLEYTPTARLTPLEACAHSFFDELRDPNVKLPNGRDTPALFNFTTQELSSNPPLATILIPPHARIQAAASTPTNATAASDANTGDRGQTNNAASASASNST

Nc1n[nH]c(N)c1/N=N/c1ccc(O)cc1
Activity (MCF7 [1]): 20% | residual activity [2]: 6.9% | Activity (HT-29 [3]): 27900 | pIC50 [4]: 4.59 | pKi [5]: 4.88 | pIC50 [6]: 4.36 | residual activity [7]: 81% | residual activity [8]: 67% | Activity (MCF7 [9]): Active | residual activity [10]: 84% | Activity (HT-29 [11]): 9.9% | Activity (MCF7 [12]): Active | Activity (HT-29 [13]): 2951620 | residual activity [14]: 89% | pIC50 [15]: 5.46 | Activity (HT-29 [16]): 27.2%

— ChEMBL document CHEMBL1137343, “4-arylazo-3,5-diamino-1H-pyrazole CDK inhibitors: SAR study, crystal structure in complex with CDK2, selectivity, and cellular effects” (J Med Chem, 2006)
